Experimental data published in ChEMBL document CHEMBL4219181, “Site-specific effect of polar functional group-modification in lipids of TLR2 ligands for modulating the ligand immunostimulatory activity” (Bioorg Med Chem Lett, 2018).
Activity calls are given as the source filed them. No cut-off for these calls is given here. Where a SMILES comes first, the peptide text is derived from it. The star is where a group is joined. Propyl(2R-PamO,3-PamO) = CCCCCCCCCCCCCCCC(=O)OC[C@H](C*)OC(=O)CCCCCCCCCCCCCCC; X1 = CCCCCCCCCCCCCCCC(=O)OC[C@H](C*)OC(=O)CCCCCNC(=O)CCCCCCCC; X2 = CCCCCCCCCCCCCCCC(=O)OC[C@H](C*)OC(=O)CCNC(=O)CCCCCCCCCCC; X3 = CCCCCCCCCCCCCCCC(=O)OC[C@H](C*)OC(=O)CCCNC(=O)CCCCCCCCCC; X4 = CCCCCCCCCCCCCCCC(=O)OC[C@H](C*)OC(=O)CCCCCCNC(=O)CCCCCCC; X5 = CCCCCCCCCCCCCCCC(=O)OC[C@H](C*)OC(=O)CCCCNC(=O)CCCCCCCCC; X6 = CCCCCCCCCCCCCCCC(=O)O[C@H](COC(=O)CCCCCCCCCCNC(=O)CCC)C*; X7 = CCCCCCCCCCCCCCCC(=O)O[C@H](COC(=O)CCCCCCCCNC(=O)CCCCC)C*; X8 = CCCCCCCCCCCCCCCC(=O)O[C@H](COC(=O)CCCCCCCCCCCNC(=O)CC)C*; X9 = CCCCCCCCCCCCCCCC(=O)O[C@H](COC(=O)CCCCCCCCCNC(=O)CCCC)C*

Experiments:
THP-1 [1] = test: Immunostimulatory activity in human THP1 cells assessed as increase in TNF-alpha production at 1 to 100 nM after 24 hrs by ELISA; assay type: functional, cell-based
RAW264.7 [2] = test: Immunostimulatory activity in mouse RAW264.7 cells assessed as increase in IL-6 production at 1 to 100 nM after 24 hrs by ELISA; assay type: functional, cell-based
Procedure, shortened: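 Murine RAW264.7 macrophages were incubated with various ligand concentrations, and secreted IL-6 was quantified by ELISA. Values are mean ± standard error of triplicates, with results reproduced in two or three independent experiments.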

RAW264.7 [3] = test: Immunostimulatory activity in mouse RAW264.7 cells assessed as increase in TNF-alpha production at 1 to 100 nM after 24 hrs by ELISA; assay type: functional, cell-based
Toll-like receptor 2 [4] = biological target: Toll-like receptor 2 (Mus musculus, UniProt Q9QUN7); test: Inhibition of biotin labelled Pam2CSK4 binding to mouse TLR2 Fc chimera protein after 45 mins by AlphaScreen assay
Sequence of Toll-like receptor 2 (Mus musculus, UniProt Q9QUN7) (Q9QUN7 whole entry): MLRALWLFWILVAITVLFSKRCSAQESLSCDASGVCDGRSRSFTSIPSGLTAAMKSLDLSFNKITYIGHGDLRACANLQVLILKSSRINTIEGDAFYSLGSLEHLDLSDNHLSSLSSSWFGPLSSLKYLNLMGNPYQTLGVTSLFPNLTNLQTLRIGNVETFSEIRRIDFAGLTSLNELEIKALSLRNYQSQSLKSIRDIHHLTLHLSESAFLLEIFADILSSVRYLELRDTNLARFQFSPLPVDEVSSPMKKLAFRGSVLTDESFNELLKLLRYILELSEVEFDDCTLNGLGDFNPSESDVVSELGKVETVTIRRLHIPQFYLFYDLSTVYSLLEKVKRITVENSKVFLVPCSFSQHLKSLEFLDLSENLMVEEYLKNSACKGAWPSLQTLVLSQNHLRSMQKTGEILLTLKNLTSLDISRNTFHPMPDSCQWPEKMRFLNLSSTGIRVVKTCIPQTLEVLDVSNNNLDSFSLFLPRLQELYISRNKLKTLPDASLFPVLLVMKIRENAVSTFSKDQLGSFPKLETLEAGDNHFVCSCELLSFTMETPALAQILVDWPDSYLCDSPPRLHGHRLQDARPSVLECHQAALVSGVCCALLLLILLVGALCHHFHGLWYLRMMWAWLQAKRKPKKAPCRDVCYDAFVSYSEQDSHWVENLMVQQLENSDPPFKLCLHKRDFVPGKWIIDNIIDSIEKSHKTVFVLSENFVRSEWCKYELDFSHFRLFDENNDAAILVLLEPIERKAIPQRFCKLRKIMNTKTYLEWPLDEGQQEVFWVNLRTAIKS

THP-1 [5] = test: Immunostimulatory activity in human THP1 cells assessed as increase in IL-6 production at 1 to 100 nM after 24 hrs by ELISA; assay type: functional, cell-based
Procedure, shortened: (§1)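 PMA-differentiated THP-1 human monocytic cells were incubated with a range of ligand concentrations. Secreted IL-6 was measured by ELISA. Data are mean ± standard error of triplicate values, and similar results were obtained in two or three independent experiments.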

Toll-like receptor 2 [6] = biological target: Toll-like receptor 2 (Homo sapiens, UniProt O60603); test: Inhibition of biotin labelled Pam2CSK4 binding to His tagged human TLR2 after 45 mins by AlphaScreen assay
Sequence of Toll-like receptor 2 (Homo sapiens, UniProt O60603) (O60603 whole entry): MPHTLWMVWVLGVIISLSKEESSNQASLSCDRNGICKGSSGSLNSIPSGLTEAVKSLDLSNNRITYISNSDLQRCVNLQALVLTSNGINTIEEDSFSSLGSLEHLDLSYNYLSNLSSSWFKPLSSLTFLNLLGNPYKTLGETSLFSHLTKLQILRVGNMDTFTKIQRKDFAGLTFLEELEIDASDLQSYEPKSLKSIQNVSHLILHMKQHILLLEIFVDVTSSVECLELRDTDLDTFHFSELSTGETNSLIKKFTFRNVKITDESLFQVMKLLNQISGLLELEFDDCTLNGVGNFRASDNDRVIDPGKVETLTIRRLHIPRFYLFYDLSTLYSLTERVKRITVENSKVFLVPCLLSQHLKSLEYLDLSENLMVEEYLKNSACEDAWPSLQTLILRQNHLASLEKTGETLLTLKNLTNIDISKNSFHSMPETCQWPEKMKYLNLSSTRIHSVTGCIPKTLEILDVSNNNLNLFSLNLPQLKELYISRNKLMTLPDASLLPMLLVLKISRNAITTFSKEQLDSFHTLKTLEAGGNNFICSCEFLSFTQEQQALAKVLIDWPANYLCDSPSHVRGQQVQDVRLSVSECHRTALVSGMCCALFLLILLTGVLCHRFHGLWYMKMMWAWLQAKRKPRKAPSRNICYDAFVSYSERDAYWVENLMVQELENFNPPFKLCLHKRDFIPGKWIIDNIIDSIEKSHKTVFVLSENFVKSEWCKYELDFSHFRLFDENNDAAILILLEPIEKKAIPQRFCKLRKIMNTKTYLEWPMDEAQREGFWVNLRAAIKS
Procedure, shortened: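 Competitive binding was measured by AlphaScreen using His-tagged human TLR2 protein and biotinylated Pam2CSK4 as the tracer ligand. Competing ligands displace Pam2CSK4-biotin and lower the luminescent proximity signal.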

THP-1 [7] = test: Immunostimulatory activity in human THP1 cells assessed as increase in TNF-alpha production after 24 hrs by ELISA; assay type: functional, cell-based
THP-1 [8] = test: Immunostimulatory activity in human THP1 cells assessed as increase in IL-6 production after 24 hrs by ELISA; assay type: functional, cell-based; procedure, shortened: as §1

SMILES | Activity (THP-1 [1]) | Activity (RAW264.7 [2]) | Activity (RAW264.7 [3]) | IC50 (Toll-like receptor 2 [4]) | Activity (THP-1 [5]) | IC50 (Toll-like receptor 2 [6]) | Activity (THP-1 [7]) | Activity (THP-1 [8])
CCCCCCCCCCCCCCCC(=O)OC[C@H](CSC[C@H](N)C(=O)N[C@@H](CO)C(=O)N[C@@H](CCCCN)C(=O)N[C@@H](CCCCN)C(=O)N[C@@H](CCCCN)C(=O)N[C@@H](CCCCN)C(=O)O)OC(=O)CCCCNC(=O)CCCCCCCCC (H-C(X5)SKKKK-OH) | Active | Active | Active | 5.61 µM | Active | 4.65 µM | – | –
CCCCCCCCCCCCCCCC(=O)OC[C@H](CSC[C@H](N)C(=O)N[C@@H](CO)C(=O)N[C@@H](CCCCN)C(=O)N[C@@H](CCCCN)C(=O)N[C@@H](CCCCN)C(=O)N[C@@H](CCCCN)C(=O)O)OC(=O)CCCCCCNC(=O)CCCCCCC (H-C(X4)SKKKK-OH) | Active | Active | Active | 5.69 µM | Active | 3.37 µM | – | –
CCCCCCCCCCCCCCCC(=O)O[C@H](COC(=O)CCCCCCCCCNC(=O)CCCC)CSC[C@H](N)C(=O)N[C@@H](CO)C(=O)N[C@@H](CCCCN)C(=O)N[C@@H](CCCCN)C(=O)N[C@@H](CCCCN)C(=O)N[C@@H](CCCCN)C(=O)O (H-C(X9)SKKKK-OH) | – | – | – | – | – | 6.43 µM | Dose-dependent effect | Dose-dependent effect
CCCCCCCCCCCCCCCC(=O)OC[C@H](CSC[C@H](N)C(=O)N[C@@H](CO)C(=O)N[C@@H](CCCCN)C(=O)N[C@@H](CCCCN)C(=O)N[C@@H](CCCCN)C(=O)N[C@@H](CCCCN)C(=O)O)OC(=O)CCCCCNC(=O)CCCCCCCC (H-C(X1)SKKKK-OH) | Active | Active | Active | 4.75 µM | Active | 4.75 µM | – | –
CCCCCCCCCCCCCCCC(=O)O[C@H](COC(=O)CCCCCCCCCCCNC(=O)CC)CSC[C@H](N)C(=O)N[C@@H](CO)C(=O)N[C@@H](CCCCN)C(=O)N[C@@H](CCCCN)C(=O)N[C@@H](CCCCN)C(=O)N[C@@H](CCCCN)C(=O)O (H-C(X8)SKKKK-OH) | – | – | – | – | – | 3.94 µM | Dose-dependent effect | Dose-dependent effect
CCCCCCCCCCCCCCCC(=O)OC[C@H](CSC[C@H](N)C(=O)N[C@@H](CO)C(=O)N[C@@H](CCCCN)C(=O)N[C@@H](CCCCN)C(=O)N[C@@H](CCCCN)C(=O)N[C@@H](CCCCN)C(=O)O)OC(=O)CCCCCCCCCCCCCCC (H-C(Propyl(2R-PamO,3-PamO))SKKKK-OH) | inactive | – | inactive | 0.349 µM | – | 0.426 to 0.55 µM | – | –
CCCCCCCCCCCCCCCC(=O)OC[C@H](CSC[C@H](N)C(=O)N[C@@H](CO)C(=O)N[C@@H](CCCCN)C(=O)N[C@@H](CCCCN)C(=O)N[C@@H](CCCCN)C(=O)N[C@@H](CCCCN)C(=O)O)OC(=O)CCCNC(=O)CCCCCCCCCC (H-C(X3)SKKKK-OH) | Active | Active | Active | 1.38 µM | Active | 1.96 µM | – | –
CCCCCCCCCCCCCCCC(=O)OC[C@H](CSC[C@H](N)C(=O)N[C@@H](CO)C(=O)N[C@@H](CCCCN)C(=O)N[C@@H](CCCCN)C(=O)N[C@@H](CCCCN)C(=O)N[C@@H](CCCCN)C(=O)O)OC(=O)CCNC(=O)CCCCCCCCCCC (H-C(X2)SKKKK-OH) | Active | Active | Active | 1.04 µM | Active | 1.68 µM | – | –
CCCCCCCCCCCCCCCC(=O)O[C@H](COC(=O)CCCCCCCCNC(=O)CCCCC)CSC[C@H](N)C(=O)N[C@@H](CO)C(=O)N[C@@H](CCCCN)C(=O)N[C@@H](CCCCN)C(=O)N[C@@H](CCCCN)C(=O)N[C@@H](CCCCN)C(=O)O (H-C(X7)SKKKK-OH) | – | – | – | – | – | 7.52 µM | Dose-dependent effect | Dose-dependent effect
CCCCCCCCCCCCCCCC(=O)O[C@H](COC(=O)CCCCCCCCCCNC(=O)CCC)CSC[C@H](N)C(=O)N[C@@H](CO)C(=O)N[C@@H](CCCCN)C(=O)N[C@@H](CCCCN)C(=O)N[C@@H](CCCCN)C(=O)N[C@@H](CCCCN)C(=O)O (H-C(X6)SKKKK-OH) | – | – | – | – | – | 4.36 µM | Dose-dependent effect | Dose-dependent effect
